Active and inactive are the calls of the source. No cut-off for these calls is given here.
Assays:
[1] = system: Protein cereblon/Epidermal growth factor receptor (Homo sapiens), P00533+Q96SW2 [UNDEFINED MUTATION]; assay: Protac activity at CRBN/EGFR exon 19 deletion mutant in human HCC827 cells assessed as induction of EGFR degradation at up to 1 uM treated 8 hrs post serum starvation measured after 16 hrs by Western blot analysis; assay type: cell-based
[2] = system: Protein cereblon/Epidermal growth factor receptor (Homo sapiens), P00533+Q96SW2 [UNDEFINED MUTATION]; assay: Protac activity at CRBN/EGFR exon 19 deletion mutant in human HCC827 cells assessed as induction of EGFR degradation at >=50 nM treated 8 hrs post serum starvation measured after 16 hrs by Western blot analysis relative to control; assay type: cell-based
How it was run: (§1)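 Cultured to 80% confluence in RPMI/1640 with 20% FBS at 37 °C and 5% CO2, then switched to serum-free medium for 8 h. Degraders were added over a concentration range up to 10 μM for 16 h, with gefitinib at 1 μM as reference. Lysates in Laemmli buffer were immunoblotted for EGFR, p-EGFR and p-AKT. DC50 came from band quantification by nonlinear regression (variable slope).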

[3] = system: Protein cereblon/Epidermal growth factor receptor (Homo sapiens), P00533+Q96SW2 [L858R]; assay: Protac activity at CRBN/EGFR L858R mutant in human H3255 cells assessed as induction of EGFR degradation at >=50 nM treated 8 hrs post serum starvation measured after 16 hrs by Western blot analysis relative to control; assay type: cell-based; how it was run: as §1
[4] = system: Protein cereblon/Epidermal growth factor receptor (Homo sapiens), P00533+Q96SW2 [UNDEFINED MUTATION]; assay: Protac activity at CRBN/EGFR exon 19 deletion mutant in human HCC827 cells assessed as induction of EGFR degradation at 10 uM treated 8 hrs post serum starvation measured after 16 hrs by Western blot analysis relative to control; assay type: cell-based; how it was run: as §1
[5] = system: Protein cereblon/Epidermal growth factor receptor (Homo sapiens), P00533+Q96SW2 [L858R]; assay: Protac activity at CRBN/EGFR L858R mutant in human H3255 cells assessed as induction of EGFR degradation at 10 uM treated 8 hrs post serum starvation measured after 16 hrs by Western blot analysis; assay type: cell-based; how it was run: as §1
[6] = system: Protein cereblon/Epidermal growth factor receptor (Homo sapiens), P00533+Q96SW2 [UNDEFINED MUTATION]; assay: Protac activity at CRBN/EGFR exon 19 deletion mutant in human HCC827 cells assessed as reduction in EGFR autophosphorylation up to 10 uM treated 8 hrs post serum starvation measured after 16 hrs by Western blot analysis; assay type: cell-based; how it was run: as §1
[7] = system: Protein cereblon/Epidermal growth factor receptor (Homo sapiens), P00533+Q96SW2 [L858R]; assay: Protac activity at CRBN/EGFR L858R mutant in human H3255 cells assessed as reduction in EGFR autophosphorylation up to 10 uM treated 8 hrs post serum starvation measured after 16 hrs by Western blot analysis; assay type: cell-based; how it was run: as §1
[8] = system: Protein cereblon/Epidermal growth factor receptor (Homo sapiens), P00533+Q96SW2 [L858R]; assay: Protac activity at CRBN/EGFR L858R mutant in human H3255 cells assessed as reduction in AKT phosphorylation up to 10 uM treated 8 hrs post serum starvation measured after 16 hrs by Western blot analysis; assay type: cell-based; how it was run: as §1
HCC827 [9] = assay: Effect on AKT level in human HCC827 cells up to 10 uM treated 8 hrs post serum starvation measured after 16 hrs by Western blot analysis; assay type: ADME, cell-based; settings: hcc827, 16 h
NCI-H3255 [10] = assay: Effect on AKT level in human H3255 cells up to 10 uM treated 8 hrs post serum starvation measured after 16 hrs by Western blot analysis; assay type: ADME, cell-based; settings: nci-h3255, 16 h
[11] = target: T1, Epidermal growth factor receptor (Homo sapiens, UniProt P00533); assay: Induction of wild-type EGFR degradation in human OVCAR8 cells at up to 10 uM treated 8 hrs post serum starvation measured after 16 hrs by Western blot analysis; assay type: cell-based
T1 sequence (P00533 whole entry): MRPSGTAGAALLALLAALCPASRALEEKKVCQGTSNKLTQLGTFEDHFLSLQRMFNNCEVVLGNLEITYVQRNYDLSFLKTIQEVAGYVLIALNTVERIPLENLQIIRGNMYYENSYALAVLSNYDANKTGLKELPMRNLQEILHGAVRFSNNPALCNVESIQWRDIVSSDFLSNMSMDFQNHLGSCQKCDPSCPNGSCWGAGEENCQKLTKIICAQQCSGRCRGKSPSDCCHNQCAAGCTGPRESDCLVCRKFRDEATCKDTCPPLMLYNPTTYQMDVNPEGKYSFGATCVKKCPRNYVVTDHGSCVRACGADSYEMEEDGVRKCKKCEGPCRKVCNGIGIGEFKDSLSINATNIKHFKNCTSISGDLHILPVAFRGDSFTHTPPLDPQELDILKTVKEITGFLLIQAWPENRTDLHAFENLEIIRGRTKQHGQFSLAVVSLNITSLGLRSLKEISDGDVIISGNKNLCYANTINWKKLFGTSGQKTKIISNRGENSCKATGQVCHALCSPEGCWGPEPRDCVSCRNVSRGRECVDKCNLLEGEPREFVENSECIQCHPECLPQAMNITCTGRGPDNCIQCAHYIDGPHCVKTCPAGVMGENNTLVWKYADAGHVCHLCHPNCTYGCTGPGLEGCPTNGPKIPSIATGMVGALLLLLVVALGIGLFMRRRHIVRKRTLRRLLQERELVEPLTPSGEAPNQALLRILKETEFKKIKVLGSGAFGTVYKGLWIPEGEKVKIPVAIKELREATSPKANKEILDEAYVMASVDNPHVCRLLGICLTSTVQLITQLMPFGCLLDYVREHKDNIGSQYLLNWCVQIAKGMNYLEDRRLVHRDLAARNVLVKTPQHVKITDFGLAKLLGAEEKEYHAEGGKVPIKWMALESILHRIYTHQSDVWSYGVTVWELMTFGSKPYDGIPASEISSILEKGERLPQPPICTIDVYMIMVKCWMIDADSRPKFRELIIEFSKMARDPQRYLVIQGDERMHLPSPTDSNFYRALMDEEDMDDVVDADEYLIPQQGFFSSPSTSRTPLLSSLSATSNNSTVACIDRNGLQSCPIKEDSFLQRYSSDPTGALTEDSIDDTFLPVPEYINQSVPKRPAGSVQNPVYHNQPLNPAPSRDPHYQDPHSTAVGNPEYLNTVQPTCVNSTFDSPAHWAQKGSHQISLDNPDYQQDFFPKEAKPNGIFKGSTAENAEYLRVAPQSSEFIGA

[12] = target: T1, Epidermal growth factor receptor; assay: Induction of wild-type EGFR degradation in human H1299 cells at up to 10 uM treated 8 hrs post serum starvation measured after 16 hrs by Western blot analysis; assay type: cell-based
[13] = system: Protein cereblon/Epidermal growth factor receptor (Homo sapiens), P00533+Q96SW2 [UNDEFINED MUTATION]; assay: Protac activity at CRBN/EGFR exon 19 deletion mutant in human HCC827 cells assessed as induction of EGFR degradation at 100 nM treated 8 hrs post serum starvation measured after 12 hrs by Western blot analysis relative to control; assay type: cell-based
How it was run: (§2)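 After 8 h serum starvation, cells got 100 nM degrader and were collected at serial time points for Western blot of EGFR and downstream signaling.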

[14] = system: Protein cereblon/Epidermal growth factor receptor (Homo sapiens), P00533+Q96SW2 [L858R]; assay: Protac activity at CRBN/EGFR L858R mutant in human H3255 cells assessed as induction of EGFR degradation at 100 nM treated 8 hrs post serum starvation by Western blot analysis; assay type: cell-based; settings: TDE = time-dependent effect; how it was run: as §2
[15] = system: Protein cereblon/Epidermal growth factor receptor (Homo sapiens), P00533+Q96SW2 [L858R]; assay: Protac activity at CRBN/EGFR L858R mutant in human H3255 cells assessed as reduction in AKT phosphorylation at 100 nM treated 8 hrs post serum starvation by Western blot analysis; assay type: cell-based; settings: TDE = time-dependent effect; how it was run: as §2
[16] = system: Protein cereblon/Epidermal growth factor receptor (Homo sapiens), P00533+Q96SW2 [UNDEFINED MUTATION]; assay: Protac activity at CRBN/EGFR exon 19 deletion mutant in human HCC827 cells assessed as induction of EGFR degradation at 0.1 to 1 uM incubated for 8 hrs in absence of FBS by Western blot analysis; assay type: cell-based
[17] = system: Protein cereblon/Epidermal growth factor receptor (Homo sapiens), P00533+Q96SW2 [L858R]; assay: Protac activity at CRBN/EGFR L858R mutant in human H3255 cells assessed as induction of EGFR degradation at 100 nM measured after 8 hrs in presence of neddylation inhibitor MLN4924 by Western blot analysis; assay type: cell-based
[18] = system: Protein cereblon/Epidermal growth factor receptor (Homo sapiens), P00533+Q96SW2 [L858R]; assay: Protac activity at CRBN/EGFR L858R mutant in human H3255 cells assessed as induction of EGFR degradation at 100 nM measured after 8 hrs in presence of EGFR inhibitor gefitinib by Western blot analysis; assay type: cell-based
[19] = system: Protein cereblon/Epidermal growth factor receptor (Homo sapiens), P00533+Q96SW2 [L858R]; assay: Reversible protac activity at CRBN/EGFR L858R mutant in human H3255 cells assessed as recovery of EGFR degradation at 100 nM preincubated for 12 hrs followed by compound washout and measured up to 48 hrs by Western blot analysis; assay type: cell-based
How it was run: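 Cells were serum-starved 8 h, then given degrader for 12 h. They were washed three times with PBS and harvested at the indicated time points after washout. EGFR, p-EGFR and p-AKT were read by Western blot.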

NCI-H3255 [20] = assay: Antiproliferative activity against human H3255 cells measured after 3 days by CCK8 assay; assay type: functional, cell-based
How it was run: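 H3255 cells seeded 4000/well the night before, then exposed to serial dilutions for 3 days. Growth read by Cell Counting Kit-8; three independent experiments. IC50 from nonlinear regression (log inhibitor vs response, variable slope).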

[21] = system: Protein cereblon/Epidermal growth factor receptor (Homo sapiens), P00533+Q96SW2 [UNDEFINED MUTATION]; assay: Protac activity at CRBN/EGFR exon 19 deletion mutant in human HCC827 cells assessed as induction of EGFR degradation at 100 nM measured after 16 hrs by LC-MS analysis relative to control; assay type: cell-based
HCC827 [22] = assay: Up regulation of HMGCS1 expression in human HCC827 cells at 100 nM measured after 16 hrs by LC-MS analysis; assay type: functional, cell-based
How it was run: (§3)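 HCC-827 cells serum-starved 8 h, then treated at 100 nM for 16 h. Collected for label-free quantitative LC–MS proteomics; LFQ intensity compared between treated and control groups; three independent experiments.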

HCC827 [23] = assay: Down regulation of SLC30A7 expression in human HCC827 cells at 100 nM measured after 16 hrs by LC-MS analysis; assay type: functional, cell-based; how it was run: as §3
HCC827 [24] = assay: Down regulation of NELFE expression in human HCC827 cells at 100 nM measured after 16 hrs by LC-MS analysis; assay type: functional, cell-based; how it was run: as §3
[25] = Toxicity in Swiss albino mouse assessed as clinical changes at 50 mg/kg, ip; assay type: organism-based; settings: in vivo
[26] = system: Protein cereblon/Epidermal growth factor receptor (Homo sapiens), P00533+Q96SW2 [UNDEFINED MUTATION]; assay: Reversible protac activity at CRBN/EGFR exon 19 deletion mutant in human HCC827 cells assessed as recovery of AKT phosphorylation at 100 nM preincubated for 12 hrs followed by compound washout and measured after 48 hrs by Western blot analysis

Sequence of Protein cereblon/Epidermal growth factor receptor (Homo sapiens), P00533+Q96SW2 [UNDEFINED MUTATION] (P00533 whole entry, looked up, stated change not applied): as the sequence (P00533 whole entry) above
Sequence of Protein cereblon/Epidermal growth factor receptor (Homo sapiens), P00533+Q96SW2 [UNDEFINED MUTATION] (Q96SW2 whole entry, looked up, stated change not applied): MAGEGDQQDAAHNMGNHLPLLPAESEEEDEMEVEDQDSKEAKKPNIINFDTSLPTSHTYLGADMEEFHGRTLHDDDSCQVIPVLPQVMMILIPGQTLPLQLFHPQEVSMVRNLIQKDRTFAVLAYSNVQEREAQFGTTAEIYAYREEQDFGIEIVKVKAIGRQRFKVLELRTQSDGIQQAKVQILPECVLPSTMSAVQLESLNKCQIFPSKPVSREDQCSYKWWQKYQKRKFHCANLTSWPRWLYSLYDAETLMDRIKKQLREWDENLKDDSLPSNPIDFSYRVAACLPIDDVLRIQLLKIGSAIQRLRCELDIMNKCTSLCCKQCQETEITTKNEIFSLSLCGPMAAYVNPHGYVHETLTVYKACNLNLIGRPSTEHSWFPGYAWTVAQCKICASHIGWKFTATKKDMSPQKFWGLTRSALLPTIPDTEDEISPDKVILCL

COc1cc2ncnc(Nc3ccc(F)c(Cl)c3)c2cc1OCCCN1CCN(CCC(=O)NCCCCCCCCOc2cccc3c2C(=O)N(C2CCC(=O)NC2=O)C3=O)CC1 (stereo unspecified)
Activity [1]: Active | %max [2]: > 95% | %max [3]: > 95% | Activity [4]: inactive | Activity [5]: Active | Activity [6]: Active | Activity [7]: Active | Activity [8]: Active | Activity (HCC827 [9]): Non-Toxic | Activity (NCI-H3255 [10]): Non-Toxic | Activity [11]: Not Active | Activity [12]: Not Active | Activity [13]: 100% | Activity [14]: Tde | Activity [15]: Tde | Activity [16]: Active | Activity [17]: inactive | Activity [18]: inactive | Activity [19]: Active | Activity (NCI-H3255 [20]): Active | Activity [21]: > 75% | Activity (HCC827 [22]): Active | Activity (HCC827 [23]): Active | Activity (HCC827 [24]): Active | Activity [25]: Non-Toxic | Activity [26]: Active

Source: ChEMBL document CHEMBL4376874, “Discovery of Potent and Selective Epidermal Growth Factor Receptor (EGFR) Bifunctional Small-Molecule Degraders” (J Med Chem, 2020)
